Measurements pooled from the literature.
Target: Megakaryocyte-associated tyrosine-protein kinase (MATK, Homo sapiens, UniProt P42679)
One construct used (P42679 1-507): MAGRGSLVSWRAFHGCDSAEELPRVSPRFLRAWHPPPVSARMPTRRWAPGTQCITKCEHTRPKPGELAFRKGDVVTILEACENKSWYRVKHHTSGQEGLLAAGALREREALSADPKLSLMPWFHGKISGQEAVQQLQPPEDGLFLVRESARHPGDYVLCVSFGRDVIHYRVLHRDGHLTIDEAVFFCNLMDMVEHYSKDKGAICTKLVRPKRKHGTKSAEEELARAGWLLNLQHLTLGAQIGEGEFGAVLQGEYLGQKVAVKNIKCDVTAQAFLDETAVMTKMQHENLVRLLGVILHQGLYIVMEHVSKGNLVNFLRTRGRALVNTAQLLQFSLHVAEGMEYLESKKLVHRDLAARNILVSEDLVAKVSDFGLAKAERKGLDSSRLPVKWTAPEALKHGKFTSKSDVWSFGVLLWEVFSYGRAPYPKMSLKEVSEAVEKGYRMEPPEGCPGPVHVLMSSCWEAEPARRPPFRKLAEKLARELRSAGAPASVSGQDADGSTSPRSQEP

CC(C)(O)[C@H]1CC[C@H](Nc2ccc3ncc(-c4cccc(C(F)(F)F)c4)n3n2)CC1  remaining activity (enzyme activity; inhibitor; 1 µM): 102%
CN(C(=O)c1ccccc1)c1cc(N(C)c2ccc3c(c2)CCc2ccc(C(=O)NCCN4CCOCC4)cc2C3=O)ccc1F  remaining binding (cell-free assay; competition with immobilised ligand; 1 µM): 84%
COc1cc2ncnc(Nc3ccc(Oc4ccccc4)cc3C)c2cc1OC  inhibition (enzyme activity; inhibitor; 1 µM): 0%
CNC(=O)c1cc(Oc2ccc(NC(=O)Nc3ccc(Cl)c(C(F)(F)F)c3)cc2)ccn1  remaining signal (cell-free assay; 0.5 µM): 114%
Cc1ccc(C(=O)Nc2ccc(CN3CCN(C)CC3)c(C(F)(F)F)c2)cc1C#Cc1cnc2cccnn12  remaining activity (enzyme activity; inhibitor; 23.5 nM): 52%
CC(C)(C)c1nc2c(s1)c1nc(N)ncc1c1ccc(NS(=O)(=O)c3c(F)cccc3F)c(F)c12  remaining activity (enzyme activity; inhibitor; radiometric; 1 µM): 101%
c1nc2c(Nc3ccc4c(c3)OCCO4)nc(Nc3ccc4c(c3)OCCO4)nc2[nH]1  activity vs control (enzyme activity; inhibitor; 10 µM): 49%
O=C(Nc1cnn(-c2csc(C(=O)NC3COC3)c2)c1)Nc1c(F)cccc1Cl  remaining activity (enzyme activity; inhibitor; 5 µM): 100%
O=C(O)[C@@H]1[C@@H](Cn2nnc3ccccc3c2=O)CC[C@H]1C(=O)c1ccc(OCCC2CCOCC2)cc1  remaining binding (cell-free assay; competition with immobilised ligand; 1 µM): 95%
N#CCCc1ccc2c(c1)-c1[nH]c3ccc([N+](=O)[O-])cc3c1CC(=O)N2  remaining signal (cell-free assay; 0.5 µM): 101%
CNC(=O)c1ccc(Nc2ncc(C(F)(F)F)c(NCc3nccnc3N(C)S(C)(=O)=O)n2)cc1  remaining binding (cell-free assay; competition with immobilised ligand; 0.1 µM): 37%
Cc1sc(C(=O)NC2COC2)cc1-n1cc(NC(=O)Nc2c(F)cccc2Cl)cn1  remaining activity (enzyme activity; inhibitor; 10 µM): 97.8%
